Assays:
Assay type in all cases: functional
[1] = test system: Nakaseomyces glabratus; assay: Antifungal activity against Candida glabrata after 20 hrs by agar dilution method
[2] = test system: Escherichia coli; assay: Antibacterial activity against Escherichia coli ATCC 25922 after 24 hrs by broth micro dilution method; settings: ATCC 25922, 24 h
How it was run: (§1)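 MIC by broth microdilution; growth read visually and spectrophotometrically. MIC taken as the lowest concentration giving complete inhibition of bacterial growth.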

[3] = test system: Staphylococcus aureus; assay: Antibacterial activity against Staphylococcus aureus after 24 hrs by disc diffusion method
How it was run: (§2)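 Disk diffusion on agar; activity measured as the halo zone of inhibition around the disk.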

[4] = test system: Staphylococcus aureus; assay: Bactericidal activity against Staphylococcus aureus after 18 to 24 hrs; settings: read-out: MBC99.9
How it was run: (§3)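 MBC taken as the lowest concentration that killed the bacteria completely.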

[5] = test system: Staphylococcus aureus; assay: Antibacterial activity against Staphylococcus aureus after 24 hrs by broth micro dilution method; how it was run: as §1
[6] = test system: Candida tropicalis; assay: Antifungal activity against Candida tropicalis clinical isolate after 20 hrs by agar dilution method
[7] = test system: Candida parapsilosis; assay: Antifungal activity against Candida parapsilosis clinical isolate after 20 hrs by agar dilution method; settings: Lodderomyces parapsilosis
[8] = test system: Candida dubliniensis; assay: Antifungal activity against Candida dubliniensis after 20 hrs by agar dilution method
[9] = test system: Escherichia coli; assay: Antibacterial activity against Escherichia coli ATCC 25922 after 24 hrs by disc diffusion method; how it was run: as §2
[10] = test system: Streptococcus pyogenes; assay: Antibacterial activity against Streptococcus pyogenes clinical isolate after 24 hrs by disc diffusion method
[11] = test system: Streptococcus pyogenes; assay: Bactericidal activity against Streptococcus pyogenes clinical isolate after 18 to 24 hrs; settings: read-out: MBC99.9
[12] = test system: Candida parapsilosis; assay: Antifungal activity against Candida parapsilosis after 20 hrs by agar dilution method; settings: Lodderomyces parapsilosis
[13] = test system: Klebsiella pneumoniae; assay: Antibacterial activity against Klebsiella pneumoniae clinical isolate after 24 hrs by disc diffusion method
[14] = test system: Escherichia coli; assay: Bactericidal activity against Escherichia coli ATCC 25922 after 18 to 24 hrs; settings: read-out: MBC99.9; how it was run: as §3
[15] = test system: Candida tropicalis; assay: Fungicidal activity against Candida tropicalis clinical isolate by micro dilution method
[16] = test system: Pseudomonas aeruginosa; assay: Antibacterial activity against Pseudomonas aeruginosa ATCC 27853 after 24 hrs by broth micro dilution method; settings: ATCC 27853, 24 h; how it was run: as §1
[17] = test system: Pichia kudriavzevii; assay: Antifungal activity against Candida krusei after 20 hrs by agar dilution method
[18] = test system: Candida albicans; assay: Antifungal activity against Candida albicans after 20 hrs by agar dilution method
How it was run: (§4)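 Clinical Candida isolates purified and subcultured on SC, SCC and PDA media before testing. Compounds were dissolved in DMSO as a stock, then diluted into solid PDA medium to final concentrations of 0.0312 to 256.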

[19] = test system: Candida parapsilosis; assay: Fungicidal activity against Candida parapsilosis clinical isolate by micro dilution method; settings: Lodderomyces parapsilosis
[20] = test system: Candida albicans; assay: Fungicidal activity against Candida albicans clinical isolate by micro dilution method
[21] = test system: Streptococcus pyogenes; assay: Antibacterial activity against Streptococcus pyogenes clinical isolate after 24 hrs by broth micro dilution method
[22] = test system: Candida dubliniensis; assay: Fungicidal activity against Candida dubliniensis by micro dilution method
[23] = test system: Pseudomonas aeruginosa; assay: Bactericidal activity against Pseudomonas aeruginosa ATCC 27853 after 18 to 24 hrs; settings: read-out: MBC99.9; how it was run: as §3
[24] = test system: Candida albicans; assay: Fungicidal activity against Candida albicans by micro dilution method
[25] = test system: Nakaseomyces glabratus; assay: Fungicidal activity against Candida glabrata by micro dilution method
[26] = test system: Klebsiella pneumoniae; assay: Bactericidal activity against Klebsiella pneumoniae clinical isolate after 18 to 24 hrs; settings: read-out: MBC99.9
[27] = test system: Candida tropicalis; assay: Fungicidal activity against Candida tropicalis by micro dilution method
[28] = test system: Pichia kudriavzevii; assay: Fungicidal activity against Candida krusei by micro dilution method
[29] = test system: Candida albicans; assay: Antifungal activity against Candida albicans clinical isolate after 20 hrs by agar dilution method
[30] = test system: Candida parapsilosis; assay: Fungicidal activity against Candida parapsilosis by micro dilution method; settings: Lodderomyces parapsilosis
[31] = test system: Candida tropicalis; assay: Antifungal activity against Candida tropicalis after 20 hrs by agar dilution method
[32] = test system: Klebsiella pneumoniae; assay: Antibacterial activity against Klebsiella pneumoniae clinical isolate after 24 hrs by broth micro dilution method
[33] = test system: Pseudomonas aeruginosa; assay: Antibacterial activity against Pseudomonas aeruginosa ATCC 27853 after 24 hrs by disc diffusion method; how it was run: as §2
[34] = test system: Candida tropicalis; assay: Fungicidal activity against fluconazole, itraconazole-resistant Candida tropicalis clinical isolate by micro dilution method
[35] = test system: Candida albicans; assay: Antifungal activity against fluconazole, itraconazole-resistant Candida albicans clinical isolate after 20 hrs by agar dilution method; how it was run: as §4
[36] = test system: Candida tropicalis; assay: Antifungal activity against fluconazole, itraconazole-resistant Candida tropicalis clinical isolate after 20 hrs by agar dilution method; how it was run: as §4
[37] = test system: Candida albicans; assay: Fungicidal activity against fluconazole, itraconazole-resistant Candida albicans clinical isolate by micro dilution method

CCCc1cc(CCCCCCCCC(=O)O)on1
19.2 mm: diameter of the inhibition zone (DIZ) [3]
256 mg/L: MIC90 [7] | MFC [22]
> 256 mg/L: MFC [15] | MIC90 [17] | MIC90 [18] | MFC [19] | MFC [20] | MFC [24] | MFC [25] | MFC [27] | MFC [28] | MIC90 [29] | MFC [30] | MIC90 [31]
> 100 mg/L: MBC [23] | MBC [26]
128 mg/L: MIC90 [1] | MIC90 [6] | MIC90 [8] | MIC90 [12]
21.6 mm: diameter of the inhibition zone (DIZ) [10]
100 mg/L: MBC [4] | MBC [11] | MBC [14] | MIC [16]
25.7 mm: diameter of the inhibition zone (DIZ) [9]
18.3 mm: diameter of the inhibition zone (DIZ) [13]
50 mg/L: MIC [2] | MIC [5] | MIC [21] | MIC [32]
31.2 mm: diameter of the inhibition zone (DIZ) [33]

CCCC1=NOC(CCCCCCCCC(=O)OC)C1 (stereo not drawn)
17.1 mm: diameter of the inhibition zone (DIZ) [13]
128 mg/L: MFC [15] | MFC [20]
> 100 mg/L: MBC [4] | MBC [14] | MBC [23] | MBC [26]
30.1 mm: diameter of the inhibition zone (DIZ) [33]
> 256 mg/L: MIC90 [1] | MIC90 [6] | MIC90 [7] | MIC90 [8] | MIC90 [12] | MIC90 [17] | MIC90 [18] | MFC [19] | MFC [22] | MFC [24] | MFC [25] | MFC [27] | MFC [28] | MIC90 [29] | MFC [30] | MIC90 [31]
18.1 mm: diameter of the inhibition zone (DIZ) [3]
100 mg/L: MIC [2] | MBC [11] | MIC [16] | MIC [32]
50 mg/L: MIC [5] | MIC [21]
25.1 mm: diameter of the inhibition zone (DIZ) [9]
20.2 mm: diameter of the inhibition zone (DIZ) [10]

CCCCCCCCC1C(CCC)=NOC1CCCCCCCC(=O)OC (stereo not drawn)
100 mg/L: MBC [4] | MBC [26]
18.5 mm: diameter of the inhibition zone (DIZ) [13]
26.7 mm: diameter of the inhibition zone (DIZ) [9]
25 mg/L: MIC [2] | MIC [5] | MIC [16] | MIC [21] | MIC [32]
> 256 mg/L: MIC90 [12] | MIC90 [35] | MFC [15] | MIC90 [17] | MFC [19] | MFC [20] | MFC [22] | MFC [25] | MIC90 [36] | MFC [27] | MFC [28] | MFC [30]
128 mg/L: MIC90 [1] | MFC [34] | MIC90 [6] | MIC90 [7] | MIC90 [8] | MIC90 [18] | MIC90 [29] | MIC90 [31]
256 mg/L: MFC [24]
22.3 mm: diameter of the inhibition zone (DIZ) [10]
21.6 mm: diameter of the inhibition zone (DIZ) [3]
31.3 mm: diameter of the inhibition zone (DIZ) [33]
50 mg/L: MBC [11] | MBC [14] | MBC [23]

CCCCCC[C@@H](O)CC1C(CCC)=NOC1CCCCCCCC(=O)OC (stereo partly drawn)
256 mg/L: MFC [15] | MFC [20] | MFC [22] | MFC [24] | MFC [25]
32 mg/L: MIC90 [1] | MIC90 [8] | MIC90 [12] | MIC90 [29]
23.2 mm: diameter of the inhibition zone (DIZ) [10]
19.2 mm: diameter of the inhibition zone (DIZ) [13]
> 256 mg/L: MFC [37] | MFC [19] | MIC90 [36] | MFC [27]
22.6 mm: diameter of the inhibition zone (DIZ) [3]
27.6 mm: diameter of the inhibition zone (DIZ) [9]
32.5 mm: diameter of the inhibition zone (DIZ) [33]
50 mg/L: MBC [4] | MBC [11] | MBC [14] | MBC [23]
25 mg/L: MIC [2] | MIC [5] | MIC [16] | MIC [21] | MIC [32]
100 mg/L: MBC [26]
128 mg/L: MIC90 [7] | MIC90 [35] | MIC90 [18] | MFC [28] | MFC [30]
64 mg/L: MIC90 [6] | MIC90 [17] | MIC90 [31]
